# Results taken from ChEMBL document CHEMBL1811830, “Synthesis, structure and cytotoxicity of 3-C, N, S, Se substituted benzo[b]selenophene derivatives” (Eur J Med Chem, 2011).
# Active and inactive are the calls of the source. The calls are words filed in the database; no cut-off is given here.
# Columns and labels:
# MG-22A [1] = assay: Cytotoxicity against mouse MG-22A cells after 72 hrs by MTT assay; format: functional; conditions: for CC50: read-out: TD50 (the source's name)
# Method in brief: (§1)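 Cells from passages 1–4 after thawing, seeded at about 2–5·10⁴ cells/mL with compounds added immediately. Incubation 72 h, 37 °C, 5% CO₂. MTT read-out: medium replaced with fresh medium containing 10 mM HEPES, MTT (2 mg/mL in HBSS) added for 3 h. Dissolved in DMSO plus glycine buffer pH 10.5, absorbance 540 nm. TD50 = concentration giving 50% cell kill, averaged from CV and MTT.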
# [2] = (§2) Cytotoxicity against mouse NIH/3T3 cells after 72 hrs by MTT assay; format: cell-based, NIH3T3; conditions: NIH/3T3 cells, read-out: TD50; method in brief: as §1
# HT-1080 [3] = assay: Cytotoxicity against human HT1080 cells after 72 hrs by MTT assay; format: functional; conditions: for CC50: HT-1080, 72 h, read-out: TD50 (the source's name); method in brief: as §1
# HT-1080 [4] = assay: Cytotoxicity against human HT1080 cells assessed as nitric oxide concentration at 100 ug/ml after 72 hrs by crystal violet coloration assay (reference value: 100%); format: functional
# MG-22A [5] = assay: Cytotoxicity against mouse MG-22A cells assessed as nitric oxide concentration at 100 ug/ml after 72 hrs by crystal violet coloration assay (reference value: 100%); format: functional
# HT-1080 [6] = assay: Induction of apoptosis in human HT1080 cells assessed as change in cell morphology after 72 hrs by acridine orange staining based fluorescence microscopic analysis; format: functional
# Method in brief: (§3)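 Adherent cells treated 72 h, 37 °C, 5% CO₂, in 96-well plates. Stained 2 min with acridine orange 10 μg/mL in PBS pH 7.4, washed once with PBS, then viewed in PBS by inverted fluorescence microscopy. Chromatin condensation shown by DNA staining: living cells green, apoptotic cells orange/yellow, necrotic cells red.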
# NIH3T3 [7] = assay: as §2; format: cell-based; conditions: nih3t3, 72 h; method in brief: as §1
# HT-1080 [8] = assay: Induction of mitochondria mediated apoptosis in human HT1080 cells assessed as change in cell phenotype after 72 hrs by acridine orange staining based fluorescence microscopic analysis; format: functional; method in brief: as §3
# NIH3T3 [9] = assay: Induction of apoptosis in mouse NIH/3T3 cells after 72 hrs by acridine orange staining based fluorescence microscopic analysis; format: cell-based; conditions: nih3t3, 72 h; method in brief: as §3
# HT-1080 [10] = assay: Induction of apoptosis in human HT1080 cells assessed as change in cell phenotype after 72 hrs by acridine orange staining based fluorescence microscopic analysis; format: functional; method in brief: as §3
# HT-1080 [11] = assay: Induction of apoptosis in human HT1080 cells assessed as nucleus fragmentation after 72 hrs by acridine orange staining based fluorescence microscopic analysis; format: functional, cell-based; method in brief: as §3
smiles,measurement,setting,value
CCOC(=O)c1[se]c2ccccc2c1-c1ccc(C)s1,CC50,MG-22A [1],19.5 µg/mL
same,CC50 at 72 h,[2],15 µg/mL
same,CC50,HT-1080 [3],16 µg/mL
same,Activity,HT-1080 [4],350%
same,Activity,MG-22A [5],350%
Cc1csc2nc3c([se]c4ccccc43)c(=O)n12,Activity,MG-22A [1],inactive
same,CC50 at 72 h,[2],21 µg/mL
same,Activity,HT-1080 [3],inactive
same,Activity,HT-1080 [4],2%
same,Activity,MG-22A [5],4%
O=c1c2[se]c3ccccc3c2nc2sc3ccccc3n12,CC50,MG-22A [1],9.5 µg/mL
same,CC50 at 72 h,[2],27 µg/mL
same,CC50,HT-1080 [3],8.5 µg/mL
same,Activity,HT-1080 [4],2%
same,Activity,HT-1080 [6],Active
same,Activity,MG-22A [5],3%
CCOC(=O)c1[se]c2ccccc2c1Nc1cccnc1,Activity,MG-22A [1],inactive
same,CC50 at 72 h,[2],1000 µg/mL
same,Activity,HT-1080 [3],inactive
same,Activity,HT-1080 [4],12%
same,Activity,MG-22A [5],9%
CCOC(=O)c1[se]c2ccccc2c1-c1ccsc1,Activity,MG-22A [1],inactive
same,CC50 at 72 h,[2],31 µg/mL
same,Activity,HT-1080 [3],inactive
same,Activity,HT-1080 [4],13%
same,Activity,MG-22A [5],14%
CCOC(=O)c1[se]c2ccccc2c1-c1ccccc1,Activity,MG-22A [1],inactive
same,CC50 at 72 h,[2],16 µg/mL
same,CC50,HT-1080 [3],65 µg/mL
same,Activity,HT-1080 [4],25%
same,Activity,MG-22A [5],23%
CCOC(=O)c1[se]c2ccccc2c1-c1ccc(OC(C)C)cc1,Activity,MG-22A [1],inactive
same,Activity,NIH3T3 [7],Non-toxic
same,Activity,HT-1080 [3],inactive
same,Activity,HT-1080 [4],9%
same,Activity,MG-22A [5],15%
CCOC(=O)c1[se]c2ccccc2c1-c1ccc(C#N)cc1,Activity,MG-22A [1],inactive
same,CC50 at 72 h,[2],684 µg/mL
same,Activity,HT-1080 [3],inactive
same,Activity,HT-1080 [4],8%
same,Activity,MG-22A [5],7%
CCOC(=O)c1[se]c2ccccc2c1Sc1ncccn1,Activity,MG-22A [1],inactive
same,CC50 at 72 h,[2],840 µg/mL
same,Activity,HT-1080 [3],inactive
same,Activity,HT-1080 [4],8%
same,Activity,MG-22A [5],7%
CCOC(=O)c1[se]c2ccccc2c1Br,CC50,MG-22A [1],40.5 µg/mL
same,CC50 at 72 h,[2],896 µg/mL
same,Activity,HT-1080 [3],inactive
same,Activity,HT-1080 [4],14%
same,Activity,MG-22A [5],40%
O=c1c2[se]c3ccccc3c2nc2c(Cl)cc(C(F)(F)F)cn12,CC50,MG-22A [1],2.75 µg/mL
same,CC50 at 72 h,[2],31 µg/mL
same,CC50,HT-1080 [3],3.5 µg/mL
same,Activity,HT-1080 [4],2%
same,Activity,MG-22A [5],8%
same,Activity,HT-1080 [8],Active
O=c1c2[se]c3ccccc3c2nc2c3ncccc3ccn12,Activity,MG-22A [1],inactive
same,CC50 at 72 h,[2],56 µg/mL
same,Activity,HT-1080 [3],inactive
same,Activity,HT-1080 [4],20%
same,Activity,MG-22A [5],3%
CCOC(=O)c1[se]c2ccccc2c1C#Cc1ccccc1,CC50,MG-22A [1],87 µg/mL
same,CC50 at 72 h,[2],614 µg/mL
same,CC50,HT-1080 [3],76 µg/mL
same,Activity,HT-1080 [4],15%
same,Activity,MG-22A [5],10%
O=c1c2[se]c3ccccc3c2nc2ccccn12,CC50,MG-22A [1],3 µg/mL
same,CC50 at 72 h,[2],31 µg/mL
same,Activity,NIH3T3 [9],Toxic
same,CC50,HT-1080 [3],3 µg/mL
same,Activity,HT-1080 [10],Active
same,Activity,HT-1080 [4],5%
same,Activity,MG-22A [5],7%
O=c1c2[se]c3ccccc3c2nc2cnccn12,Activity,MG-22A [1],inactive
same,CC50 at 72 h,[2],27 µg/mL
same,Activity,HT-1080 [3],inactive
same,Activity,HT-1080 [4],2%
same,Activity,MG-22A [5],7%
O=c1c2[se]c3ccccc3c2nc2ccc(Cl)cn12,CC50,MG-22A [1],3 µg/mL
same,CC50 at 72 h,[2],32 µg/mL
same,Activity,NIH3T3 [9],Toxic
same,CC50,HT-1080 [3],3 µg/mL
same,Activity,HT-1080 [4],3%
same,Activity,HT-1080 [11],Active
same,Activity,MG-22A [5],40%
CCOC(=O)c1[se]c2ccccc2c1C#CC1=CCCCC1,CC50,MG-22A [1],32 µg/mL
same,CC50 at 72 h,[2],120 µg/mL
same,CC50,HT-1080 [3],32.5 µg/mL
same,Activity,HT-1080 [4],200%
same,Activity,MG-22A [5],200%
CCOC(=O)c1[se]c2ccccc2c1-c1cc(F)c(F)c(F)c1,CC50,MG-22A [1],81.5 µg/mL
same,CC50 at 72 h,[2],100 µg/mL
same,Activity,HT-1080 [3],inactive
same,Activity,HT-1080 [4],6%
same,Activity,MG-22A [5],12%
